inhibition, ΔTm and Activity data for 1 compound are collected here from ChEMBL document CHEMBL4350961, “Discovery of Pyrrolo[3,2- d]pyrimidin-4-one Derivatives as a New Class of Potent and Cell-Active Inhibitors of P300/CBP-Associated Factor Bromodomain” (J Med Chem, 2019).

Structures are written as SMILES. Calls of active or inactive are those of the source. The calls are words filed in the database; no cut-off is given here.

The target of experiment [1] is Death-associated protein kinase 3 (Homo sapiens) (UniProt O43293). Kind of experiment: Inhibition of human ZIPK (1 to 290 residues) using KKLNRTLSFAEPG as substrate measured after 40 mins in presence of [gamma33P]ATP by scintillation counting method.
Experiment [2] concerns Discoidin domain-containing receptor 2 (Homo sapiens), Q16832 [UNDEFINED MUTATION]. Kind of experiment: Inhibition of recombinant human DDR2 S642A mutant (467 to end residues) at 10 uM using KKSRGDYMTMQIG as substrate measured after 40 mins in presence of [gamma33P]ATP by scintillation counting method.
In experiment [3] the target is Activin receptor type-1B (Homo sapiens) (UniProt P36896). Kind of experiment: Inhibition of recombinant human ALK4 (150 to end residues) at 10 uM using casein as substrate measured after 40 mins in presence of [gamma33P]ATP by scintillation counting method.
The target of experiment [4] is Serine/threonine-protein kinase 3 (Homo sapiens) (UniProt Q13188). The experiment is described as follows: Inhibition of recombinant full-length human MST2 (2 to end residues) at 10 uM using myelin basic protein as substrate measured after 40 mins in presence of [gamma33P]ATP by scintillation counting method.
Experiment [5] deals with Dual specificity mitogen-activated protein kinase kinase 3 (Homo sapiens) (UniProt P46734). Kind of experiment: Inhibition of human MKK3 at 10 uM by radiometric method. In outline:
(§1)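 Kinase panel of 422 kinases screened by Eurofins KinaseProfiler at a single test-compound concentration of 10 µM.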

A further experiment is filed under the species Homo sapiens. Kind of experiment: Inhibition of recombinant full-length human PI3K p110delta/p85alpha N253S mutant at 10 uM using phosphatidylinositol-4, 5-bisphosphate as substrate measured after 40 mins by fluorescence assay.
In experiment [6] the test system is Macrophage colony-stimulating factor 1 receptor (Homo sapiens), P07333 [Y969C]. The experiment is described as follows: Inhibition of recombinant human FMS Y969C mutant (538 to end residues) at 10 uM using EEEEYEEEEEEYYIIEEEEEEYEEEEEEYYEEEEEEKKKK as substrate measured after 40 mins in presence of [gamma33P]ATP by scintillation counting method.
In experiment [7] the target is STE20-like serine/threonine-protein kinase (Homo sapiens) (UniProt Q9H2G2). Kind of experiment: Inhibition of human SLK (1 to 373 residues) using RLGRDKYKTLRQIRQ as substrate measured after 40 mins in presence of [gamma33P]ATP by scintillation counting method. In a few lines: as §1
Experiment [8] deals with Homeodomain-interacting protein kinase 1 (Homo sapiens) (UniProt Q86Z02). The experiment is described as follows: Inhibition of recombinant human activated HIPK1 (158 to 555 residues) at 10 uM using myelin basic protein as substrate measured after 40 mins in presence of [gamma33P]ATP by scintillation counting method.
Experiment [9] concerns the target Bromodomain-containing protein 4 (Homo sapiens) (UniProt O60885). The experiment is described as follows: Binding affinity to human N-terminal His-tagged BRD4 bromodomain1 assessed as change in melting temperature at 10 uM by SYPRO orange dye-based fluorescence assay. In a few lines:
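Thermal shift with His-tagged human bromodomain at 2 μM final in 10 mM HEPES pH 7.5, 500 mM NaCl. Compound at 10 μM final with 0.1% DMSO; SYPRO Orange at 1:1000. Equilibrated 3 min at 25 °C, then heated from 25 to 95 °C at 1 °C/min. Melting temperature shift taken from fluorescence; at least duplicate.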

Experiment [10] concerns the target Serine/threonine-protein kinase NIM1 (Homo sapiens) (UniProt Q8IY84). The experiment is described as follows: Inhibition of recombinant full-length human NIM1 at 10 uM using KKKVSRSGLYRSPSMPENLNRPR as substrate measured after 40 mins in presence of [gamma33P]ATP by scintillation counting method.
For another experiment, the species on record is Mus musculus. Kind of experiment: Inhibition of recombinant full-length mouse PI3K p110alpha/p85alpha H1047R mutant at 10 uM using phosphatidylinositol-4, 5-bisphosphate as substrate measured after 40 mins by HTRF assay.
The target of experiment [11] is Serine/threonine-protein kinase D2 (Homo sapiens) (UniProt Q9BZL6). The experiment is described as follows: Inhibition of recombinant full-length human PKD2 at 10 uM using KKLNRTLSVA as substrate measured after 40 mins in presence of [gamma33P]ATP by scintillation counting method.
In experiment [12] the target is Tyrosine-protein kinase JAK1 (Homo sapiens) (UniProt P23458). The experiment is described as follows: Inhibition of recombinant human JAK1 (866 to end residues) at 10 uM using GEEPLYWSFPAKKK as substrate measured after 40 mins in presence of [gamma33P]ATP by scintillation counting method.
Experiment [13] deals with Death-associated protein kinase 1 (Homo sapiens) (UniProt P53355). Kind of experiment: Inhibition of recombinant human DAPK1 (1 to 296 residues) at 10 uM using KKLNRTLSFAEPG as substrate measured after 40 mins in presence of [gamma33P]ATP by scintillation counting method.
Experiment [14] concerns the target Tyrosine-protein kinase Lck (Homo sapiens) (UniProt P06239). Kind of experiment: Inhibition of recombinant full-length human activated Lck at 10 uM using KVEKIGEGTYGVVYK as substrate measured after 40 mins in presence of [gamma33P]ATP by scintillation counting method.
Experiment [15] has as its target Serine-protein kinase ATM (Homo sapiens) (UniProt Q13315). The experiment is described as follows: Inhibition of recombinant full-length human ATM at 10 uM using GST-cMyc-p53 as substrate measured after 40 mins by ELISA.
Experiment [16] concerns Homeodomain-interacting protein kinase 2 (Homo sapiens), Q9H2X6 [UNDEFINED MUTATION]. The experiment is described as follows: Inhibition of recombinant human HIPK2 I471N mutant (165 to 564 residues) at 10 uM using myelin basic protein as substrate measured after 40 mins in presence of [gamma33P]ATP by scintillation counting method.
Experiment [17] concerns the target Dual specificity tyrosine-phosphorylation-regulated kinase 2 (Homo sapiens) (UniProt Q92630). Kind of experiment: Inhibition of recombinant full-length human DYRK2 at 10 uM using casein as substrate measured after 40 mins in presence of [gamma33P]ATP by scintillation counting method.
Experiment [18] has as its target Receptor tyrosine-protein kinase erbB-4 (Homo sapiens) (UniProt Q15303). The experiment is described as follows: Inhibition of recombinant human ErbB4 (706 to 991 residues) at 10 uM using poly (Glu, Tyr) 4:1 as substrate measured after 40 mins in presence of [gamma33P]ATP by scintillation counting method.
Experiment [19] has as its target Interleukin-1 receptor-associated kinase 1 (Homo sapiens) (UniProt P51617). The experiment is described as follows: Inhibition of recombinant human IRAK1 (194 to end residues) at 10 uM using myelin basic protein as substrate measured after 40 mins in presence of [gamma33P]ATP by scintillation counting method.
Experiment [20] deals with Cyclin-dependent kinase 1/cyclin B1 (Homo sapiens) (UniProt P06493+P14635). Kind of experiment: Inhibition of recombinant full-length human CDK1/cyclinB at 10 uM using histone H1 as substrate measured after 40 mins in presence of [gamma33P]ATP by scintillation counting method. It counts as protein-complex assay.
Experiment [21] has as its target Bromodomain-containing protein 7 (Homo sapiens) (UniProt Q9NPI1). The experiment is described as follows: Binding affinity to human partial length BRD7 (L125 to R254 residues) expressed in mammalian expression system at 1 uM by BROMOscan assay. In a few lines:
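BROMOscan bromodomain cross-screen run by an outside service, compound at 1 µM against 32 recombinant bromodomains. Binding given as percent of control.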

Sequence of Death-associated protein kinase 1 (Homo sapiens) (P53355 whole entry, looked up, the tested form may be a part): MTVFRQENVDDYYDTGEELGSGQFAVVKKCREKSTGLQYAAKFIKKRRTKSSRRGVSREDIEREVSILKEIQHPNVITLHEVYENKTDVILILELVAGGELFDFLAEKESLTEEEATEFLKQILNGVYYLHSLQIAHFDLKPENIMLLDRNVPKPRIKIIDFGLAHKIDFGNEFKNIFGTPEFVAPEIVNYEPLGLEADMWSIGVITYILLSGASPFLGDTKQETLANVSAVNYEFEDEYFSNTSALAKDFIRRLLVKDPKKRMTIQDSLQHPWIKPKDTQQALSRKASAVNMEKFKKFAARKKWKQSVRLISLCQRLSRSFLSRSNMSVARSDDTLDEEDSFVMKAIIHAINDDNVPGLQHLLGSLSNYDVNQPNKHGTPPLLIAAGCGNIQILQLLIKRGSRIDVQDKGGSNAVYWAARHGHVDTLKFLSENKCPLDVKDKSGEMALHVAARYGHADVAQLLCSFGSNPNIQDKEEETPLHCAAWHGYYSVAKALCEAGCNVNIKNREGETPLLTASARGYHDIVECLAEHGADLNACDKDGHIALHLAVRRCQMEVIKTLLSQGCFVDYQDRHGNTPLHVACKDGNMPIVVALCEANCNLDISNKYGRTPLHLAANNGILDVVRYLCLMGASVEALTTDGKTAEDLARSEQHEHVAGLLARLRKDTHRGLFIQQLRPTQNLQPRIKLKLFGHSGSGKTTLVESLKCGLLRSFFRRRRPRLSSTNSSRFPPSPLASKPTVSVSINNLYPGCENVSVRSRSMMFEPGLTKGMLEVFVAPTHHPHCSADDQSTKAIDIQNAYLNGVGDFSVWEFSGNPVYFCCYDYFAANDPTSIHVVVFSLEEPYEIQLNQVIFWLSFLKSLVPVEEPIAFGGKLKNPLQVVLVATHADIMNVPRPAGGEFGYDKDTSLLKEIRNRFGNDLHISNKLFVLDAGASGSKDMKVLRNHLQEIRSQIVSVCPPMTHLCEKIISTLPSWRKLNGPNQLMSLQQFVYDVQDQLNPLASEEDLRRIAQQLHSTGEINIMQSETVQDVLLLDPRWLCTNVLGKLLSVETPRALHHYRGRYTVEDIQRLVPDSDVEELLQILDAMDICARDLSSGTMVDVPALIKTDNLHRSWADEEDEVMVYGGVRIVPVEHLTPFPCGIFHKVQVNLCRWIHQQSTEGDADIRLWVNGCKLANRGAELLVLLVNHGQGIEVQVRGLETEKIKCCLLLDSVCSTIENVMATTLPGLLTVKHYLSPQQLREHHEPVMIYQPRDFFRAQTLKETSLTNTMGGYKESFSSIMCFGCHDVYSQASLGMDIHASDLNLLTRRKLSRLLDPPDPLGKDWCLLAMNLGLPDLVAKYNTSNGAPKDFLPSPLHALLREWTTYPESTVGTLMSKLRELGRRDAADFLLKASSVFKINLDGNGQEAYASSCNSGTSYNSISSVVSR
Sequence of Homeodomain-interacting protein kinase 1 (Homo sapiens) (Q86Z02 whole entry, looked up, the tested form may be a part): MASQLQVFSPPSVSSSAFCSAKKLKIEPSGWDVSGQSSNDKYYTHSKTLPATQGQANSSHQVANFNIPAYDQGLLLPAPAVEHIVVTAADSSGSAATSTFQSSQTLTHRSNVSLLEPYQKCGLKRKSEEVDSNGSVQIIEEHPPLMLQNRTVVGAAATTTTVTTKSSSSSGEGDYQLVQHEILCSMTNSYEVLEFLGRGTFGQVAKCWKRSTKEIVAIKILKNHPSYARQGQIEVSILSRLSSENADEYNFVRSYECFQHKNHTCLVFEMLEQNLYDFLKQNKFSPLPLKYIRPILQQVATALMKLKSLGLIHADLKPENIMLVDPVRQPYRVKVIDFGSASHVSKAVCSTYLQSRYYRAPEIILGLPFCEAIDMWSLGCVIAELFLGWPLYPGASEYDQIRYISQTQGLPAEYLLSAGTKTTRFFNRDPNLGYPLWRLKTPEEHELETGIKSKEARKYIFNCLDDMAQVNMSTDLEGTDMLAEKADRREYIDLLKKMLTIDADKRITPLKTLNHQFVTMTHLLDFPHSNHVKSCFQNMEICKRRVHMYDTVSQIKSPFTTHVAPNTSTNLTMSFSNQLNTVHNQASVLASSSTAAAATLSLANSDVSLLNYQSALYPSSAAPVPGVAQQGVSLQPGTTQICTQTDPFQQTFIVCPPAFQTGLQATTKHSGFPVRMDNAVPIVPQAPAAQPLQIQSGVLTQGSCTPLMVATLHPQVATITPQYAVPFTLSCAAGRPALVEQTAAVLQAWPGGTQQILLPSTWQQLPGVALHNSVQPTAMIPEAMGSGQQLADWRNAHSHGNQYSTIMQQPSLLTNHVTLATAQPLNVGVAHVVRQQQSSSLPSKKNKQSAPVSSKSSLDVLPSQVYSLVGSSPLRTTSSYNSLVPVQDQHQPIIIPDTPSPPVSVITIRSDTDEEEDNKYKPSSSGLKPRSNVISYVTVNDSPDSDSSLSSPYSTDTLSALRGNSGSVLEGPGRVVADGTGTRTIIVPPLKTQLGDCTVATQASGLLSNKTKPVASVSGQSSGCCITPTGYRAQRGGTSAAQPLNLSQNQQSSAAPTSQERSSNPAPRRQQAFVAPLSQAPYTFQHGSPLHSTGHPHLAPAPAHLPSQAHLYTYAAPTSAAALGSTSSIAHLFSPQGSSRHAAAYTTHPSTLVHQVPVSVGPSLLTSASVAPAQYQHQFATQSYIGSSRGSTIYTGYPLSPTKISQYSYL
Sequence of Interleukin-1 receptor-associated kinase 1 (Homo sapiens) (P51617 whole entry, looked up): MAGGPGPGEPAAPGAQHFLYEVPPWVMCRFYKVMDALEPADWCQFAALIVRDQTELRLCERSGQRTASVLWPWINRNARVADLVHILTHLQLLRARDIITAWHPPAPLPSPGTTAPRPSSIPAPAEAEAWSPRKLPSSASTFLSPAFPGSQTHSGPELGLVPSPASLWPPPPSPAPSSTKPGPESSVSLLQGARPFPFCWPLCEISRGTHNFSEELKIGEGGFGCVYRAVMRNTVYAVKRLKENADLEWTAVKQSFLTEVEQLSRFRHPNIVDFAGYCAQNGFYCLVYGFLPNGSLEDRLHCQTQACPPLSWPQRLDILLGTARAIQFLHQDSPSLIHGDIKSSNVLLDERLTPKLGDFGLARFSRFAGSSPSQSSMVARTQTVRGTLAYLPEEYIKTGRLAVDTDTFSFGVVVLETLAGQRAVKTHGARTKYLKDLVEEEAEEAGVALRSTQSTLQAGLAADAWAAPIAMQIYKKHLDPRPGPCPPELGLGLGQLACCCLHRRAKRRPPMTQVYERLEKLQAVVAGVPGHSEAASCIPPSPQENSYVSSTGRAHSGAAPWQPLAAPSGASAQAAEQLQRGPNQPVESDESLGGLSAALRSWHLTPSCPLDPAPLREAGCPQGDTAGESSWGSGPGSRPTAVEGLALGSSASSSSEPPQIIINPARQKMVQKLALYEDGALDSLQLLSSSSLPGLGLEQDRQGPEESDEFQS
Sequence of Cyclin-dependent kinase 1/cyclin B1 (Homo sapiens) (P06493 whole entry, looked up, the tested form may be a part): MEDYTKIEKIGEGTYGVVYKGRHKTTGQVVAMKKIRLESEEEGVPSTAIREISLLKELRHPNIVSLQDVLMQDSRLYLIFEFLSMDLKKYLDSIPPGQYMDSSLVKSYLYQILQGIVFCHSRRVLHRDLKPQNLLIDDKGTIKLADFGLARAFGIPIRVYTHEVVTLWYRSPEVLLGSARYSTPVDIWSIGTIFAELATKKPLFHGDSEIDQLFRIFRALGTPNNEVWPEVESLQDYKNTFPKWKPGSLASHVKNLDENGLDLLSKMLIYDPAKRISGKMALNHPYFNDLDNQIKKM
Sequence of Cyclin-dependent kinase 1/cyclin B1 (Homo sapiens) (P14635 whole entry, looked up, the tested form may be a part): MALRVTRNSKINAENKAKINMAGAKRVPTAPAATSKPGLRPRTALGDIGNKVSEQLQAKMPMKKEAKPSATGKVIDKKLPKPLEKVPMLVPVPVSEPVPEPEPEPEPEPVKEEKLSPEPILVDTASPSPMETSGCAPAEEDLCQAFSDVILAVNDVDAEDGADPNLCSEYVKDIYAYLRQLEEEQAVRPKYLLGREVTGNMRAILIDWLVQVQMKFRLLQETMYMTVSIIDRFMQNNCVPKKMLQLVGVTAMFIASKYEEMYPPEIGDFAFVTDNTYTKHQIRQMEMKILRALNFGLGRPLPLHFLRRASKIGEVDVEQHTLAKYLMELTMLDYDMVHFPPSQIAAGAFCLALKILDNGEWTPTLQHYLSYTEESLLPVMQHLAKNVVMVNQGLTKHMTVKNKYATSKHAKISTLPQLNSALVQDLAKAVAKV
Sequence of Discoidin domain-containing receptor 2 (Homo sapiens), Q16832 [UNDEFINED MUTATION] (Q16832 whole entry, looked up, stated change not applied, the tested form may be a part): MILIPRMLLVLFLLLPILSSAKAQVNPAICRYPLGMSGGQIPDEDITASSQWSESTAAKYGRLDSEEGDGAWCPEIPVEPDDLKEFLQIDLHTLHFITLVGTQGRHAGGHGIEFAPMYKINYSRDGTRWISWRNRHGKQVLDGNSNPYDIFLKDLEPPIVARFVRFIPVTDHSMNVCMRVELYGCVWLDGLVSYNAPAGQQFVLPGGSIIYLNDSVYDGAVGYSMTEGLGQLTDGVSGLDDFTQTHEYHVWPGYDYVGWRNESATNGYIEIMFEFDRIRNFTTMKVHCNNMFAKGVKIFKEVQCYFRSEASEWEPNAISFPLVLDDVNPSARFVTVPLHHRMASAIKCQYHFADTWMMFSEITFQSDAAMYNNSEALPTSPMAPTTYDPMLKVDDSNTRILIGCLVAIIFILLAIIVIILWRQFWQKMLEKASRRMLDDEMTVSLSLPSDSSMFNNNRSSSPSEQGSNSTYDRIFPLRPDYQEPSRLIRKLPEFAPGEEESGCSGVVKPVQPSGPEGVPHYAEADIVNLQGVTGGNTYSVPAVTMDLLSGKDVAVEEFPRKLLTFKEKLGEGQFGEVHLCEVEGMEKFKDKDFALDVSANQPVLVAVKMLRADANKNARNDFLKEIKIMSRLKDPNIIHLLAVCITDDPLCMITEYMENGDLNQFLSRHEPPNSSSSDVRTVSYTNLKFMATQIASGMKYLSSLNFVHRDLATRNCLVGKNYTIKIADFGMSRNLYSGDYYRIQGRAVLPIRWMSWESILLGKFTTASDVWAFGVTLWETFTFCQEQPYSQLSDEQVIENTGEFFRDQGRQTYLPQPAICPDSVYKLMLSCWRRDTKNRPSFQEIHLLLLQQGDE

As to `CN1C[C@H](Nc2nc3cc[nH]c3c(=O)n2C)C[C@H](c2ccc3c(c2)OCCO3)C1`, the inhibition result (in experiment [1]; in experiment [2]; in experiment [3]; in [4]; in experiment [5]; in the experiment listed under Homo sapiens) was “inactive” in each case. Besides, the inhibition entry (in experiment [6]; in [7]; in experiment [8]; in experiment [10]; in the experiment listed under Mus musculus; in experiment [11]) was “inactive” each time. Moreover, the inhibition entry in experiment [12], in [13], in [14], in [15], in experiment [16] and in experiment [17] was “inactive” in each case. In addition, the inhibition entry in experiment [18], in experiment [19] and in [20] was “inactive” each time. Moreover, in experiment [9], the ΔTm turned out to be 0.1 °C. Besides, the outcome in [21] was inactive.
